A selection: hits, their analogues and other compounds. The true share with any hit is near 1.6%.
SR-BI DiI inh: inhibitors of SR-BI mediated HDL lipid uptake, primary screen, ldlA[mSR-BI] cells, fluorescence, single point; ldlA[mSR-BI] CHO cells, DiI-HDL uptake fluorescence, 3 h; actives 0.96% (n = 320,000); Scavenger receptor class B member 1 (Mus musculus), Q61009; inhibition, % at 12.5 µM;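 active means mean replicate inhibition of at least 70% and a set share of replicates each scoring 70 or more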;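 further: 0% = median of neutral control wells and 100% = median of positive control wells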
S100A4 MyoIIA: inhibitors of S100A4-myosin IIA peptide binding, primary screen, biochemical, fluorescence polarization, TAMRA-MyoIIA peptide | inhibition, % at 10.7 µM | actives 0.14% (n = 360,000) | Protein S100-A4 (Homo sapiens), P26447;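 active means mean inhibition of at least 70% across replicates, with every replicate also reaching that level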
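Assay system: human S100A4 monomer with TAMRA-labelled myosin IIA peptide / Buffer or medium: Calcium-containing HEPES buffer, pH 7.2 / Reagent: TAMRA-labelled myosin IIA heavy-chain peptide probe, 5 nM / Compound: one dose per compound / Timing: polarization read 5 min after assay mix addition, stable 5–60 min / Benchmarks: neutral control DMSO, positive control TFP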
RAD54 inh: inhibitors of human RAD54 branch migration, primary screen, biochemical, fluorescence, single point | DNA repair and recombination protein RAD54-like (Homo sapiens), Q92698 | RAD54 Holliday junction branch migration, FAM/BHQ fluorescence | inhibition, % at 10.4 µM | actives 0.14% (n = 360,000) | AID 602329, 2012;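 active means mean normalized replicate activity at least 40 and at least half of replicates scoring 40 or more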;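 further: 0% = median of neutral control wells and 100% = median of positive control wells; inhibitors cause a drop in the FAM fluorescence signal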
Target sequence (Q92698 whole entry, looked up): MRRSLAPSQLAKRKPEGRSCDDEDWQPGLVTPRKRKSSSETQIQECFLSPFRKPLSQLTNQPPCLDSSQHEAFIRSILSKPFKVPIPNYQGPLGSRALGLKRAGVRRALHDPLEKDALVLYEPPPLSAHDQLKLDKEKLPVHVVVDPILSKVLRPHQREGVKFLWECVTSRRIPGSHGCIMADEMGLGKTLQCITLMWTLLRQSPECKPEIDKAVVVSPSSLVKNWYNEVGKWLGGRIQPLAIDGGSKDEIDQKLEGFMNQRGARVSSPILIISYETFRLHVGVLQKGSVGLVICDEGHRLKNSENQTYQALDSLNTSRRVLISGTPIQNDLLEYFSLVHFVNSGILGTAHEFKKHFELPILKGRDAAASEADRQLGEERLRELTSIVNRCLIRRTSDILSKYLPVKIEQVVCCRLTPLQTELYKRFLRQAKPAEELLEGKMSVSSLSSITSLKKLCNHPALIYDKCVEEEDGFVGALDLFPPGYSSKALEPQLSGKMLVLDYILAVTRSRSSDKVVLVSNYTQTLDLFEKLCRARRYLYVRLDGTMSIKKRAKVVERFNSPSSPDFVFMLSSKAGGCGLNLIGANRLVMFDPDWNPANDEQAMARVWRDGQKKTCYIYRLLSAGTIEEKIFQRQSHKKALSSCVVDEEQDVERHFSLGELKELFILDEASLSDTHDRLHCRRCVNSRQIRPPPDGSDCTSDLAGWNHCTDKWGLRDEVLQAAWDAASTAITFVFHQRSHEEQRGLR
dFosB act: activators of delta FosB homodimer, primary screen, biochemical, fluorescence polarization, TAMRA-CDK5 oligo, single point; actives 0.99% (n = 340,000); Protein FosB (Mus musculus), P13346; activation, % at 25 µM; purified delta FosB; percent of positive-control signal above neutral wells;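 active means mean activation above about 17%, with every replicate also reaching it, limit read from the data, passing the limit was not always enough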
PvdQ acylase: P. aeruginosa PvdQ acylase inhibitors, primary screen, biochemical, fluorescence, plate reader and imaging, single point | purified PvdQ acylase | actives 0.063% (n = 340,000) | PvdQ acylase [Pseudomonas aeruginosa LESB58] | AID 488965, 2010 | inhibition, % at 10 µM; in the data active means inhibition above about 30%, passing the limit was not always enough;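 further: 0% = vehicle neutral wells and 100% = reference inhibitor wells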
SR-BI uptake up: activators of SR-BI mediated DiI-HDL uptake, primary screen, ldlA[mSR-BI] CHO cells, DiI fluorescence; AID 504775, 2011; activation, % at 12.5 µM; actives 0.096% (n = 320,000); 3 h; 100 = double the neutral-control signal;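 active means mean replicate activation of at least 60% and every replicate at or above 60%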;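 further: 0% = median plate neutral-control signal and 100% = twice that signal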
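System: LDL receptor-deficient CHO ldlA cells overexpressing murine SR-BI | Timing: 3 h uptake period with compound, 37 °C | Medium: HEPES-buffered (25 mM, pH 7.4) F12 plus 0.5% BSA | Dosing: Single-point compound dose | Signal: Bottom-read fluorescence, 550/595 nm | Read-out: Retained DiI signal reflecting DiI-HDL uptake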
DiI quench: counter-screen for SR-BI lipid transfer inhibitors: DiI fluorescence quenchers; AID 540326; AC50, µM (doses to about 35 µM), for the others: at the highest dose activity change, negative = quenching; cell-free DiI-HDL fluorescence quenching, 30 min; actives 20% (n = 470); shares compounds with SR-BI DiI inh;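 active means quenching, a falling signal, with AC50 below a set limit tied to the top valid dose, actives reach about 32 µM in these data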
Numbers without * were called inactive.

What do the screens show for `CCOc1ccc(C(=O)Nc2ccc(S(=O)(=O)N3C[C@@H]4C[C@@H](C3)c3cccc(=O)n3C4)cc2)cc1`?
SR-BI DiI inh: 74.9*; S100A4 MyoIIA: -2.3; RAD54 inh: -2.9; dFosB act: 0.6; PvdQ acylase: -5.0; SR-BI uptake up: -74.9; DiI quench: -1.3%

Results for COc1ccc(N2CC(C(=O)N3CCN(S(=O)(=O)c4ccc(F)c(F)c4)CC3)CC2=O)c(OC)c1 (stereo unspecified) ?
SR-BI DiI inh: -3.7; S100A4 MyoIIA: -4.1; RAD54 inh: -7.6; dFosB act: -5.5; PvdQ acylase: -13.4; SR-BI uptake up: 3.7; DiI quench: 6.4%

Results for O=C1CS(=O)(=O)C(c2ccccc2)N1c1ccc(Cl)cc1 (stereo unspecified) ?
S100A4 MyoIIA: 10.9; RAD54 inh: -5.0

Results for CCCC(=O)N1CCc2cc(-c3nc(N)sc3C)ccc21 ?
SR-BI DiI inh: 74.6*; RAD54 inh: -0.5; dFosB act: -5.2; PvdQ acylase: -1.0; SR-BI uptake up: -74.6; DiI quench: -8.7%

How did CNc1nc(N)c([N+](=O)[O-])c(NC2CCCCC2)n1 do in these assays?
SR-BI DiI inh: 11.4; S100A4 MyoIIA: -1.4; RAD54 inh: -2.6; dFosB act: -11.9; PvdQ acylase: -10.0; SR-BI uptake up: -11.4

What do the screens show for `O=C(Cc1ccccn1)N[C@H]1CC[C@H](CC(=O)N2CCCCC2)O[C@@H]1CO`?
S100A4 MyoIIA: 2.2; RAD54 inh: -4.8

Results for C[C@H](CO)N1C[C@H](C)[C@H](CN(C)S(=O)(=O)c2cccc(C#N)c2)OCc2ccccc2-c2c(n(C)c3ccccc23)C1=O ?
S100A4 MyoIIA: -9.3; RAD54 inh: 1.9

What do the screens show for `COc1ccc(NC(=O)c2cc(-c3ccc(C)c(C)c3O)n[nH]2)cc1Cl`?
SR-BI DiI inh: 53.4; S100A4 MyoIIA: -0.2; RAD54 inh: 3.5; dFosB act: 12.9; PvdQ acylase: -5.2; SR-BI uptake up: -53.4

Results for CNc1nc(-c2ccc3c(c2)CCN3C(=O)c2ccccc2F)c(C)s1 ?
SR-BI DiI inh: 57.2; S100A4 MyoIIA: 4.9; RAD54 inh: 1.6; dFosB act: -9.3; PvdQ acylase: 10.0; SR-BI uptake up: -57.2; DiI quench: -3.7%

Results for COc1cc(OC)cc(C(=O)Nc2cccc(NC(=O)c3cc(OC)cc(OC)c3)n2)c1 ?
SR-BI DiI inh: 81.9*; S100A4 MyoIIA: -3.6; RAD54 inh: -4.0; dFosB act: -7.1; PvdQ acylase: -9.3; SR-BI uptake up: -81.9; DiI quench: 5.7%

How did O=C(N/N=C/c1cc([N+](=O)[O-])ccc1O)c1c[nH]c2ccccc12 do in these assays?
S100A4 MyoIIA: 6.6; dFosB act: 14.9; PvdQ acylase: -12.4

What do the screens show for `Nc1c(-c2cccs2)cnn1-c1nc(-c2ccc(F)cc2)cs1`?
SR-BI DiI inh: 74.1*; RAD54 inh: -4.6; dFosB act: -3.2; PvdQ acylase: -1.2; SR-BI uptake up: -74.1; DiI quench: -6.6%

Results for O=C1[C@@H]2Cc3c([nH]c4ccccc34)C(c3cccc([N+](=O)[O-])c3)N2C(=O)CN1CCCO (stereo partly specified) ?
SR-BI DiI inh: 81.8*; S100A4 MyoIIA: -4.3; RAD54 inh: -0.3; dFosB act: -7.1; PvdQ acylase: -8.6; SR-BI uptake up: -81.8; DiI quench: -16.2%

Source: PubChem
